Reference: ChEMBL document CHEMBL4354813, “Design, Synthesis, and Pharmacological Evaluation of Potent Positive Allosteric Modulators of the Glucagon-like Peptide-1 Receptor (GLP-1R)” (J Med Chem, 2020)
Activity calls are given as the source filed them. No cut-off for these calls is given here.

What was measured:
[1] = target: Voltage-gated inwardly rectifying potassium channel KCNH2 (Homo sapiens, UniProt Q12809); test: Inhibition of human ERG by patch clamp assay
OATP1B3 = target: T1, OATP1B3 (Homo sapiens, UniProt Q9NPD5); test: Substrate activity at human OATP1B3 expressed in HEK293 cells assessed as increase in compound uptake at 1 uM incubated up to 15 mins LC-MS/MS analysis relative to control relative to control; format: ADME, cell-based; details: HEK293 cells expressing human OATP1B3, read-out: FC
T1 sequence (Q9NPD5 whole entry): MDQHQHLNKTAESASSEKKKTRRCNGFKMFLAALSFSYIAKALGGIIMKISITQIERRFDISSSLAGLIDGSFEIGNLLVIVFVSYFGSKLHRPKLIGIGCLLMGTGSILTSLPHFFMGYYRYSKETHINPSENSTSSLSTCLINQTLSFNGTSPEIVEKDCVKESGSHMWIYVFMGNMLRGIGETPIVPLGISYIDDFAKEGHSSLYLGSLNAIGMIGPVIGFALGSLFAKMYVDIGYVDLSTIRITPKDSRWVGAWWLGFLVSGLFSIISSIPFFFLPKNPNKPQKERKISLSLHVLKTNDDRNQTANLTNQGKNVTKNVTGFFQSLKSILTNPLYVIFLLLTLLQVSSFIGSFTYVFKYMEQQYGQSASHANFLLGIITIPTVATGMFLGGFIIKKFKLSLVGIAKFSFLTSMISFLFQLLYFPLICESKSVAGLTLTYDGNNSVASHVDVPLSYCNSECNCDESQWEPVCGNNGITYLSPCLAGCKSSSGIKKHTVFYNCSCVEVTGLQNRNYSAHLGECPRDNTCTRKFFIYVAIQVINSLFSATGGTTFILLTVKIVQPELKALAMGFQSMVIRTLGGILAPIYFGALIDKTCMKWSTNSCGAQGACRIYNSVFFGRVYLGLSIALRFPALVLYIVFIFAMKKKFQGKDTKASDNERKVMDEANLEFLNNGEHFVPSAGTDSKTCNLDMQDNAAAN
Summary of the method: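 HEK-TR cells overexpressing hOATP1B1 or hOATP1B3, run in parallel with control HEK-TR cells, seeded at 1 x 10⁵ cells/well one day before. Time-dependent uptake of 1 μM compound in HBSS at 37 °C, quadruplicates. Uptake stopped with ice-cold buffer, cells washed, lysed and quantified by LC-MS/MS. Uptake ratio calculated against the control cells.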

[2] = Oral bioavailability in Wistar rat at 10 mg/kg administered as single dose measured up to 24 hrs ESI-LC/MS-MS analysis; format: ADME, organism-based; details: in vivo
Summary of the method: (§1)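 Single dose of compound: 3 mg/kg i.v. in solution (75% water : 25% of 75% Glycoferol/25% Cremophor) or 10 mg/kg p.o. as wet-milled suspension (0.6% methylcellulose, 0.5% Tween 80 in water); male Wistar rats n=3 per route, female C57Bl6 mice n=24 per route. Plasma sampled 0.25–24 h (p.o.), 0.083–24 h (i.v.); heparinized plasma, acetonitrile precipitation, ESI-LC/MS-MS (LOQ 1 ng/mL rat, 5 ng/mL mouse); noncompartmental analysis, linear trapezoidal.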

[3] = Clearance in C57Bl6 mouse at 3 mg/kg, iv administered as single dose measured up to 24 hrs ESI-LC/MS-MS analysis; format: ADME, organism-based; details: in vivo
Summary of the method: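 Female C57Bl6 mice (n=24) given single 3 mg/kg i.v. in solution (75% water : 25% of 75% Glycoferol/25% Cremophor); plasma sampled at 0.083, 0.25, 0.5, 1, 2, 4, 6, 8, 24 h; heparinized plasma after acetonitrile protein precipitation analysed by ESI-LC/MS-MS (LOQ 5 ng/mL); noncompartmental parameters with linear trapezoidal calculation.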

[4] = Clearance in human hepatocytes assessed per million cells by LC-MS/MS analysis; format: ADME, cell-based, Hepatocyte
Summary of the method: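 Intrinsic clearance in primary human hepatocytes ([…] as printed) or mouse hepatocytes, compound 0.5–5 µM; quinidine or ketoconazole added to define CYP2D6/CYP3A4 contribution; LC-MS/MS analysis.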

[5] = Volume of distribution at steady state in Wistar rat at 3 mg/kg, iv administered as single dose treated 2 hrs after dosing with 40 mg/kg, po OATP/MRP2 inhibitor rifampicin and measured up to 24 hrs ESI-LC/MS-MS analysis; format: ADME, organism-based; details: in vivo, read-out: Vdss
[6] = AUClast in Wistar rat at 10 mg/kg, po administered as single dose measured up to 24 hrs ESI-LC/MS-MS analysis; format: ADME, organism-based; parameters: dose 10 mg/kg, time < 24 hr, route oral; details: in vivo; summary of the method: as §1
Mus musculus = test: Suppression of blood glucose concentration in 4.5 mg/kg, ip GLP1(9-36)NH2-treated GLP-1R (-/-) C57Bl/6J mouse model at 30 mg/kg, po dosed 1 hrs before test and treated with 60 mg/kg, po OATP/MRP2 inhibitor rifampicin 2.5 hrs prior to oral glucose-tolerance test; format: functional, organism-based
Summary of the method: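 GLP-1R-/- male mice aged 10 weeks, n=6, fasted overnight. Rifampicin 60 mg/kg p.o. 2.5 h before the oGTT, compound p.o. 1 h before, with or without GLP1(9-36)NH2 i.p. 15 min before. Glucose 2 g/kg orally. Tail-vein blood glucose by glucometer at 0, 15, 30, 60 and 90 min.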

[7] = Lipophilicity, logD of the compound at pH 7.4 at 25 degC; format: physicochemical; details: buffer
[8] = Chemical stability in pH 7.4 buffer; format: physicochemical
[9] = Drug recovery in iv dosed rat bile assessed as metabolically unchanged compound level in rat fistula study; format: ADME, organism-based; details: read-out: Drug recovery
[10] = AUClast in Wistar rat at 10 mg/kg, po administered as single dose treated 2 hrs after dosing with 40 mg/kg, po OATP/MRP2 inhibitor rifampicin and measured up to 24 hrs ESI-LC/MS-MS analysis; format: ADME, organism-based; parameters: dose 10 mg/kg, time < 24 hr, route oral; details: in vivo
Summary of the method: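 Male Wistar rats (n=3 per route) pretreated orally with rifampicin 40 mg/kg (0.6% methylcellulose, 0.5% Tween 80 in water) 2 h before compound, given 3 mg/kg i.v. in Glycoferol/Cremophor-water solution or 10 mg/kg p.o. wet-milled suspension. Plasma sampled up to 24 h; ESI-LC/MS-MS after acetonitrile precipitation (LOQ 1 ng/mL); noncompartmental analysis.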

[11] = Cmax in Wistar rat at 10 mg/kg, po administered as single dose measured up to 24 hrs ESI-LC/MS-MS analysis; format: ADME, organism-based; parameters: dose 10 mg/kg, route oral; details: in vivo; summary of the method: as §1
Rattus norvegicus = species: Rattus norvegicus; test: Improvement in GLP1(9-36)NH2-mediated glucose-stimulated insulin secretion in dispersed rat pancreatic islets at <10 uM incubated for 2 hrs by ELISA; format: functional
Summary of the method: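 Dispersed rat islets pre-incubated 1 h in Krebs-Ringer (5.6 mM glucose), then 2 h at 37 °C at 15 mM glucose with GLP1(9-36)NH2 1, 10 or 100 nM ± compound 1 µM, DMSO vehicle. Supernatant insulin measured by HTRF-based ELISA, expressed as % of total insulin and n-fold vs respective control; N≥9 per condition.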

Pancreatic islet [12] = test: Inhibition of GLP1(9-36)NH2-mediated glucose-stimulated insulin secretion in dispersed GLP-1(-/-) mouse pancreatic islets at 10 uM incubated for 2 hrs by ELISA; format: functional, cell-based
Pancreatic islet [13] = test: Inhibition of glucose-stimulated insulin secretion in dispersed GLP-1(-/-) mouse pancreatic islets at 10 uM incubated for 2 hrs by ELISA; format: functional, cell-based

Voltage-gated inwardly rectifying potassium channel KCNH2, sequence (Q12809 whole entry): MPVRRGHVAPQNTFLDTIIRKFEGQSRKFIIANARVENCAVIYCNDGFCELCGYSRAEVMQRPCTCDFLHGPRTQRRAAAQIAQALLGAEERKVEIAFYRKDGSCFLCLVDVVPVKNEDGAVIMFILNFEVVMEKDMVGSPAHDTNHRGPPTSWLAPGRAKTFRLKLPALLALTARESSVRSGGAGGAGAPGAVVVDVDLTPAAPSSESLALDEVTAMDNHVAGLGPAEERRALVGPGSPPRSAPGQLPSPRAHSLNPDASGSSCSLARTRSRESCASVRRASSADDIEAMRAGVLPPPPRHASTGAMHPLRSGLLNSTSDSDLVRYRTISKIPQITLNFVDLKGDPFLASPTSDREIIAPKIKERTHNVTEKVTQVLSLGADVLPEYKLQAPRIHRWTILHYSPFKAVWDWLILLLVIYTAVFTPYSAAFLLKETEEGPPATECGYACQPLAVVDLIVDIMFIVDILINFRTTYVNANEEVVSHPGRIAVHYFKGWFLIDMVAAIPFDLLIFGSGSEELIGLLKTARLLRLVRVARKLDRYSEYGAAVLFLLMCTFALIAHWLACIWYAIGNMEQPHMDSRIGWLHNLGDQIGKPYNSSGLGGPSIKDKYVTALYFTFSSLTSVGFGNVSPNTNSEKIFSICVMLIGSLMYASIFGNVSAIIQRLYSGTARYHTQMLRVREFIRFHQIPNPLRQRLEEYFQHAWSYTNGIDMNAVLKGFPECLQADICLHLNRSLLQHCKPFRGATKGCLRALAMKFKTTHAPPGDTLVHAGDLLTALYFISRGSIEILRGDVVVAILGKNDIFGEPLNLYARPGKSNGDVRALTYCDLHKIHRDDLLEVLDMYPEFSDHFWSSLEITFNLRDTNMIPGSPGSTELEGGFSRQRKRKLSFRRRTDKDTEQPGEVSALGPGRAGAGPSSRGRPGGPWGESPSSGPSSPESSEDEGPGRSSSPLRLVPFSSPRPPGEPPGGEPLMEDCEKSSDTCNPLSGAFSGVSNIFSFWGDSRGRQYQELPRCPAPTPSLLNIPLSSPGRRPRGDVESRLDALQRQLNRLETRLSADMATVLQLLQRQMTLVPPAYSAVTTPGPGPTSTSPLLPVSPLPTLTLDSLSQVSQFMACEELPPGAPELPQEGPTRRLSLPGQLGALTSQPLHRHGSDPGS

| uptake ratio at 0.25 h, 1 µM (OATP1B3) | bioavailability [2] [%] | clearance [3] [mL/min/kg] | CLH [4] [mL/h/10^6 cells] | Vd [5] [L/kg] | AUClast [6] [ng·h/mL] | logD [7] | Stability [8] [%] | dose excreted [9] [%] | AUC(0-t) at 24 h [10] [ng·h/mL] | Cmax [11] [ng/mL] | SMILES | IC50 [1] [µM] | Activity (Mus musculus) | Activity (Rattus norvegicus) | inhibition (Pancreatic islet [12]) | inhibition (Pancreatic islet [13]) |
| --- | --- | --- | --- | --- | --- | --- | --- | --- | --- | --- | --- | --- | --- | --- | --- | --- |
| 6 to 22 | 9 | 109 | 0.184 | 0.815 | 110 | 1.7 | 99 | 74 | 7340 | 106 | CC(C)(C)OC(=O)n1c2c(c3ccccc31)C[C@H]1C(=O)N3C[C@@H](CC(=O)O)C[C@H]3[C@@H]2N1C(=O)CC1CCC(F)(F)CC1 | > 30 | inactive | – | – | – |
| – | – | – | – | – | – | – | – | – | – | – | CC(O)CCN1C[C@H]2c3c(c4ccccc4n3C(=O)OC(C)(C)C)C[C@@H](C1=O)N2C(=O)CC1CCC(F)(F)CC1 (stereo partly specified) | – | – | Active | Active | Active |
